Bioassay records: PubChem, several laboratories
A selection: hits, their analogues and other compounds. The true share with any hit is near 1.5%.
CSN inh – CSN deneddylation inhibition | Q92905 | Purified CSN, SCF-Nedd8-OG deneddylation, fluorescence polarization | inhibition, % at 12.5 µM | 360,000 compounds, 0.38% hits | AID 651999;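 active means pattern-corrected inhibition above about 35%, with an unprinted fluorescence ratio check between 0.5 and 1.5, limit read from the data, passing the limit was not always enough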
Target sequence (Q92905 whole entry, looked up, one chain of several): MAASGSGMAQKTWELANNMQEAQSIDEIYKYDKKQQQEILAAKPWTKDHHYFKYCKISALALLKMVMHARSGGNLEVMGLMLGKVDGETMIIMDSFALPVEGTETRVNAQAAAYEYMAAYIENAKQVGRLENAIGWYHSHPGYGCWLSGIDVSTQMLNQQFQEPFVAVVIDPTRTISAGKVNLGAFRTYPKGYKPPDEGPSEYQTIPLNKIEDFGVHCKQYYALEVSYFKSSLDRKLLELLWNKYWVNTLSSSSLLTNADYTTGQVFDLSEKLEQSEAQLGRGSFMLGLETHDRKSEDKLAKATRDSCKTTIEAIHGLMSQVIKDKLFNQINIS
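Assay system: Purified human Csn5 enzyme expressed in HEK293T cells | Amount: Enzyme 0.24 nM | Measured by: Fluorescence polarization readout | Medium: Tris/NaCl/DTT buffer, pH 7.5 | Compound dosing: One concentration, 12.5 µM, 0.25% DMSO | Times: 90 min incubation of compound, enzyme and substrate at room temperature | Control set: no-enzyme wells high, enzyme-with-substrate wells low | Read-out: % inhibition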
HNF4A DNA FP – change in binding of human HNF4 alpha to DNA; 360,000 compounds, 0.3% hits; AID 1224865; activity change, % at 10 µM; HNF4a-FITC DNA binding, fluorescence polarization, 1 h; in the data active means activity change above about 30%, passing the limit was not always enough
EBNA-1 inhibitor – blocks EBNA-1 binding to DNA. inhibition, % at 14.8 µM. EBNA-1 DNA binding, fluorescence polarization. 300,000 compounds, 0.34% hits; in the data active means inhibition above about 28%
A1 inh – inhibitors of the anti-apoptotic protein A1, read as caspase activation. MEF A1-2A-BIM cells, Caspase-Glo 3/7 luminescence, 3 h; percent of clofoctol response, vehicle zero. caspase activation, % (test concentration not listed). 330,000 compounds, 0.066% hits;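 active means over half of replicate activation scores above 10%, or exactly half above 10 with the replicate mean above 10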
LANA-H2B inh – blocks KSHV LANA binding to histone H2A/H2B | Q9QR71 | cell-free LANA-H2A/H2B peptide, fluorescence polarization | inhibition, % (concentration not given with the values) | 320,000 compounds, 0.6% hits; in the data active means inhibition mostly above about 10%, no sharp cut-off; inactive means mostly below about 6.7%
ZTA DNA inh – counter-screen for EBNA-1 inhibitors: inhibitors of Epstein-Barr virus ZTA | P03206 | ZTA-DNA binding, fluorescence polarization | inhibition, % at 11 µM | 320,000 compounds, 0.15% hits | AID 2234; in the data active means inhibition above about 33%
Large screens that a line does not name were inactive; ! = not confirmed by another sample.

N/C(=N/OS(=O)(=O)c1ccc([N+](=O)[O-])cc1)c1ccncc1	LANA-H2B inh 37
COc1ccc(S(=O)(=O)N(C)C[C@H]2OCc3cn(nn3)CCCC(=O)N([C@@H](C)CO)C[C@@H]2C)cc1	none (no result: EBNA-1 inhibitor, A1 inh, LANA-H2B inh, ZTA DNA inh)
Cc1ccc(S(=O)(=O)NNC(=O)c2sc(=S)n(C)c2C)cc1	none
O=C1CC(c2ccc(F)cc2)CC(O)=C1C=NCCN1CCNCC1 (stereo not drawn)	LANA-H2B inh 17.1
CCOC(=O)C1=C(O)/C(=C\c2ccc(CNS(=O)(=O)c3ccc(Br)cc3)o2)N=C1C	CSN inh 52
COc1ccc2noc3c2c1C(=O)c1ccccc1-3	LANA-H2B inh 167
CCCCn1c(N)c(N(CCOC)C(=O)c2ccc(S(=O)(=O)N3CCC(C)CC3)cc2)c(=O)[nH]c1=O	none
CN(C)Cc1csc(NC(=O)Nc2ccccc2C(C)(C)C)n1	none (no result: EBNA-1 inhibitor, A1 inh, LANA-H2B inh, ZTA DNA inh)
Cn1cccc1/C=C1/SC(=S)N(CC(=O)O)C1=O	CSN inh 50.1, HNF4A DNA FP 80.7
CC(C)(C)S(=O)N1Cc2cc(C(=O)Nc3ccc(-c4ccccc4)cc3)nc(-c3cccc(-c4cc5ccccc5o4)c3)c2[C@@H]1CCO (stereo partly drawn)	none (no result: EBNA-1 inhibitor, A1 inh, LANA-H2B inh, ZTA DNA inh)
CCCOc1ccc(C2CC(=O)Nc3cc(OC)c(OC)cc32)cc1 (stereo not drawn)	none (no result: EBNA-1 inhibitor, ZTA DNA inh)
Cc1ccc(NC(=O)c2ccc(NCCN)c([N+](=O)[O-])c2)cc1	none
Cc1nc(CS(=O)c2ccc(Cl)cc2)cc(NCc2ccc(Cl)cc2Cl)n1 (stereo not drawn)	CSN inh 52
NS(=O)(=O)c1ccc(-c2ccc(/C=C3\NC(=S)NC3=O)o2)cc1	HNF4A DNA FP 36.0
Cc1c(C(=O)Nc2ccccc2)cn2c(nc3ccccc32)c1C#N	none
CC(C)n1[nH]c2ccccc2c1=O	none (no result: EBNA-1 inhibitor, A1 inh, LANA-H2B inh, ZTA DNA inh)
Cc1cccc2cc(C#N)c(NCCCNS(=O)(=O)c3ccc(Cl)cc3)nc12	none
COc1ccccc1NC(=S)NCc1ccc2c(c1)OCO2	none
COc1ccc(S(=O)(=O)N2CCC(C(=O)N[C@H](C(=O)NCc3ccncc3)C(C)C)CC2)cc1	none
CN(C)c1ccc(C=C2SC(=S)NC2=O)cc1	CSN inh 105 (no result: EBNA-1 inhibitor, A1 inh, LANA-H2B inh, ZTA DNA inh)
COc1ccc(-n2c(O)c(/C=N/NS(=O)(=O)c3ccc(C)cc3)c3ccccc3c2=O)cc1OC	HNF4A DNA FP 86 (no result: LANA-H2B inh)
Cc1ccccc1C(=O)Nc1ccc2c(C#N)c3nc4ccccc4nc3n2c1	LANA-H2B inh 28
Cc1cc2nc3ccc(=[N+](C)C)cc-3sc2cc1N	none (no result: EBNA-1 inhibitor, A1 inh, LANA-H2B inh, ZTA DNA inh)
Cc1nn(CC(=O)Nc2cccnc2)c(C)c1[N+](=O)[O-]	none
O=C(Nc1cccnc1)c1sc(Nc2ccccc2)nc1-c1ccccc1	EBNA-1 inhibitor 88.7
CCCOC(=O)NC(CC)COC(=O)Nc1cc(C)ccc1C (stereo not drawn)	LANA-H2B inh 46
Cc1cc(C)c(S(=O)(=O)Nc2ccc(C(N)=O)cc2)c(C)c1	none
Cc1ccccc1/C=C1\Oc2ccccc2C1=O	LANA-H2B inh 57 (no result: EBNA-1 inhibitor, ZTA DNA inh)
C=CCn1c(=S)[nH]c2ccccc2c1=O	LANA-H2B inh 16
O=C(NCc1ccccc1)C1CCCC1	none (no result: CSN inh, HNF4A DNA FP)
CC(C)Cn1c(=S)[nH]c2ccccc2c1=O	none
C=CCn1c(=O)/c(=C/c2ccsc2)s/c1=C(\C#N)C(=O)NCCN1CCOCC1	none (no result: EBNA-1 inhibitor, A1 inh, LANA-H2B inh, ZTA DNA inh)
Cc1sc(NC(=O)CSc2n[nH]c(N)n2)c(C#N)c1C	none (no result: EBNA-1 inhibitor, A1 inh, LANA-H2B inh, ZTA DNA inh)
CC(C)(C)C(=O)Nc1ccnn1C1CCN(C(=O)c2ccc(Cl)cc2F)CC1	LANA-H2B inh 26
CC(=O)Nc1ccc(N(C(=O)c2ccco2)C(C(=O)NC2CCCCC2)c2ccccc2)cc1 (stereo not drawn)	LANA-H2B inh 10.0
O=C1CC(=O)C(n2cncn2)C(c2cccc(Cl)c2)C1 (stereo not drawn)	LANA-H2B inh 16
CCOc1ccc(N(CC(=O)NC2CCCCC2)C(=O)CNC(=O)c2ccco2)cc1	LANA-H2B inh 26
O=C(NCC(=O)N(c1ccccc1)C(C(=O)NC1CCCC1)c1cccnc1)c1ccco1 (stereo not drawn)	none
